Results collected from several papers.
Each line is one published result; the experiments were not run side by side.

Structure (SMILES) | assay | test system | setting | half-life [h]
CCc1cc(C(=O)NC)c2nccc(N3CCc4c(cc(Cn5ccnc5)cc4-c4cn(C)nc4C(F)(F)F)C3=O)c2c1 | – | male Sprague-Dawley rat, plasma | oral, 50 mg/kg, single dose | 3.8
N#Cc1ccc(Nc2nc(N)cc(Oc3c(F)cc(-c4ccc(C#N)cc4)cc3F)n2)cc1 | – | Sprague-Dawley rat, plasma | intravenous, 1 mg/kg | 1.25
COc1ccc2c(=O)n(C)c(-c3ccccc3)nc2c1 | – | male Sprague-Dawley rat, plasma | intravenous, 2 mg/kg | 0.83
COc1ccc2c(Cc3ccccc3F)c3n(c(=O)c2c1OC)CCc1cc2c(cc1-3)OCO2 | – | rat, plasma | intravenous, 5 mg/kg | 3.07
Oc1c(-n2ccnn2)cnn1-c1cc(N2CCOCC2)ncn1 | – | male rat, plasma | oral, 5 mg/kg | 3
CCOC(=O)[C@@]12C[C@@H]1[C@@H](n1ccc3c(NC)nc(C#Cc4ccc(Cl)s4)nc31)[C@H](O)[C@@H]2O | – | male Sprague-Dawley rat, plasma | intravenous, 0.5 mg/kg | 1.31
O=c1[nH]cc(F)c(=O)[nH]1 | – | Sprague-Dawley rat, plasma | oral, 20 mg/kg | 1.81
Cc1c(-c2ccccc2)cccc1N1C(=O)c2cc(CN[C@H](C(=O)O)C(C)O)c(OCc3cccc(C#N)c3)cc2C1=O (stereo partly drawn) | – | Sprague-Dawley rat, plasma | oral, 50 mg/kg | 4.33
O=C(Nc1ccc(C(F)(F)F)cc1)N1CCC(Cc2cccc(Oc3ccc(C(F)(F)F)cn3)c2)CC1 | – | male Sprague-Dawley rat, blood | oral, 1 mg/kg | 7.2
N#Cc1[nH]nnc1-c1cc(Cl)cc(/C=C/c2cccc(C(F)(F)F)c2)c1 | – | male Sprague-Dawley rat, plasma | oral, 10 mg/kg | 2.9
COc1nc(-c2cc(C)c(N[C@@H](C)c3cc(F)cc(F)c3)nn2)ccc1-n1cnc(C)c1 | – | male Sprague-Dawley rat, plasma | oral, 5 mg/kg, single dose | 2.2
Nc1ncn([C@H]2C[C@H](O)[C@@H](CO)O2)c(=O)n1 | – | male Wistar rat, plasma | intravenous, 21 µmol/kg | 2.43
Cc1cnc(N2CC3(CCOCC3)C2)c(C(=O)Nc2ccc(C(=O)N3CCc4cc(C(=O)Nc5c(C)cccc5F)sc4-c4ccccc43)cc2)c1 | – | rat, plasma | intravenous, 0.1 mg/kg, single dose | ~2.3
Cc1noc(-c2cc3cc(-c4nc(C(=O)NCc5ccncc5)[nH]c4C)ccc3[nH]2)n1 | – | Sprague-Dawley rat, plasma | intravenous, 1 mg/kg | 1.8
CC[C@H](C)[C@H](NC(=O)[C@H](Cc1ccccc1)NC(=O)[C@H](CCC(=O)O)NC(=O)[C@H](CCCNC(=N)N)NC(=O)[C@H](C)NC(=O)[C@H](C)NC(=O)[C@H](CCC(N)=O)NC(=O)[C@H](CCC(=O)O)NC(=O)[C@H](CCC(=O)O)NC(=O)[C@H](CC(C)C)NC(=O)[C@H](Cc1ccc(O)cc1)NC(=O)[C@H](CO)NC(=O)[C@H](CO)NC(=O)[C@@H](NC(=O)[C@H](CC(=O)O)NC(=O)[C@H](CO)NC(=O)[C@@H](NC(=O)[C@H](Cc1ccccc1)NC(=O)[C@@H](NC(=O)CNC(=O)[C@H](CCC(=O)O)NC(=O)[C@H](C)NC(=O)CCc1c[nH]cn1)[C@@H](C)O)[C@@H](C)O)C(C)C)C(=O)N[C@@H](C)C(=O)N[C@@H](Cc1c[nH]c2ccccc12)C(=O)N[C@@H](CC(C)C)C(=O)N[C@H](C(=O)N[C@@H](CCCNC(=N)N)C(=O)NCC(=O)N[C@@H](CCCNC(=N)N)C(=O)N[C@@H](CCCCNC(=O)COCCOCCNC(=O)COCCOCCNC(=O)CC[C@H](NC(=O)CCCCCCCCCCCCCCCCC(=O)O)C(=O)O)C(=O)O)C(C)C | – | rat, plasma | subcutaneous, 20 nmol/kg | 13
COCCOC(=O)C1=C(C)NC(C)=C(C(=O)OC(C)C)C1c1cccc([N+](=O)[O-])c1 (stereo not drawn) | – | male Sprague-Dawley rat, plasma | intravenous, 3 mg/kg | 6.7
COc1cc2c3c(n(CCCN4CCOCC4)c(=O)c2cc1OC)-c1cc2c(cc1C3=O)OCO2 | – | male Fischer 344 rat, plasma | intravenous, 24 mg/m², single dose | 3.6
O=C(O)/C=C/c1ccc(O)c(O)c1 | HPLC | Wistar rat, plasma | oral | 0.33
O=C(Nc1cc(F)c(F)c(F)c1)c1ccc(F)c(S(=O)(=O)NCc2cccc(B(O)O)c2)c1 | – | male Sprague-Dawley rat, plasma | intravenous, 2 mg/kg | 0.94
COc1ccc(C(C)=O)c(O)c1 | – | male Sprague-Dawley rat, plasma | oral, 100 mg/kg | 3.37
CCc1cc(OC)c2nccc(N3CCc4c(cc(Cn5ccnc5)cc4-c4cn(C)nc4C(F)(F)F)C3=O)c2c1 | – | male Sprague-Dawley rat, plasma | oral, 50 mg/kg | 1.3
N#Cc1[nH]nnc1-c1cccc(OCc2cc(C(F)(F)F)ccc2C(F)(F)F)c1 | – | male Sprague-Dawley rat, plasma | oral, 10 mg/kg | 3.9
Oc1c(Br)cc(Cl)c2cccnc12 | – | Sprague-Dawley rat, plasma | oral, 20 mg/kg | 5.6
C#Cc1cccc(Nc2ncnc3cc(OCCOC)c(OCCOC)cc23)c1 | – | male Sprague-Dawley rat, plasma | oral, 12 mg/kg, single dose | 2.25
